Data published in ChEMBL document CHEMBL4339209, “Chemical modifications of imidazole-containing alkoxyamines increase C-ON bond homolysis rate: Effects on their cytotoxic properties in glioblastoma cells” (Bioorg Med Chem, 2019).
Calls of active or inactive are those of the source. No cut-off for these calls is given here.

Tests used:
[1] = Half life in H2O/MeOH buffered with HEPES/NaCl at pH 7.4 in presence of alkyl radical scavenger TEMPOR by 31P[1H]-NMR analysis; format: physicochemical; conditions: buffer
[2] = n-octanol/phosphate buffered saline partition coefficient, log D of the compound at pH 7.4 by shake-flask method; format: physicochemical; conditions: octanol/water
In short: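 Shake-flask partition between pre-saturated n-octanol and PBS at pH 7.4. The aqueous phase was quantified by RP-HPLC on a 4.6 × 50 mm column, eluting with CH3CN/H2O (each with 0.1% TFA) from 10:90 to 100:0 over 10 min.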

[3] = Half life in H2O/MeOH buffered with Na2CO3/NaHCO3 at pH 10.3 in presence of alkyl radical scavenger TEMPOR by 31P[1H]-NMR analysis; format: physicochemical; conditions: buffer, pH 10.3
[4] = Half life in H2O/MeOH buffered with HCl/KCl at pH 2.2 in presence of alkyl radical scavenger TEMPOR by 31P[1H]-NMR analysis; format: physicochemical; conditions: buffer
[5] = Dissociation constant, pKa of the compound in 1:1 v/v D2O/CD3OD by 1H-NMR spectrometric method; format: physicochemical
In short: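 Samples in D2O/CD3OD (1:1 v/v) were adjusted with DCl/NaOD to a series of pH* values, read on a meter calibrated with non-deuterated standards, and 1H-NMR was recorded at 400 MHz. Imidazole proton chemical shifts were plotted against pH* and fitted sigmoidally. The pKa* was converted by pH = 0.929 pH* + 0.42.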

[6] = Stability in H2O/MeOH buffered with Na2CO3/NaHCO3 at pH 10.3 assessed as temperature; format: physicochemical; conditions: buffer
U-251 [7] = test: Cytotoxicity against human U251MG cells assessed as reduction in cell survival measured after 72 hrs by MTT assay; format: functional, cell-based; conditions: for IC50: U-251, 72 h
In short: (§1)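 MTT viability on 2D cultures, U87-MG in DMEM and U251-MG in EMEM with […], both with 10% FBS and Pen Strep. 5000 cells seeded, then 72 h exposure to 500, 250, 100, 50, 25, 10 and 5 μM (DMSO at most […]). MTT 0.5 mg/mL for 1 h, formazan in DMSO read at 550 nm. Survival as % of control. IC50 determined graphically. At least triplicate.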

[8] = Stability in H2O/MeOH buffered with HEPES/NaCl at pH 7.4 assessed as temperature; format: physicochemical; conditions: buffer
[9] = Drug homolysis in H2O/MeOH buffered with HCl/KCl at pH 2.2 assessed as activation energy in presence of alkyl radical scavenger TEMPOR by 31P[1H]-NMR analysis
[10] = Drug homolysis in H2O/MeOH buffered with Na2CO3/NaHCO3 at pH 10.3 assessed as rate constant by measuring nitroxide level in presence of alkyl radical scavenger TEMPOR by 31P[1H]-NMR analysis
[11] = Drug homolysis in H2O/MeOH buffered with Na2CO3/NaHCO3 at pH 10.3 assessed as activation energy in presence of alkyl radical scavenger TEMPOR by 31P[1H]-NMR analysis
[12] = Drug homolysis in H2O/MeOH buffered with HCl/KCl at pH 2.2 assessed as rate constant by measuring nitroxide level in presence of alkyl radical scavenger TEMPOR by 31P[1H]-NMR analysis
U-87 MG = test: Cytotoxicity against human U87MG cells assessed as reduction in cell survival measured after 72 hrs by MTT assay; format: functional, cell-based; conditions: U-87MG ATCC; in short: as §1
[13] = Drug homolysis in H2O/MeOH buffered with HEPES/NaCl at pH 7.4 assessed as activation energy in presence of alkyl radical scavenger TEMPOR by 31P[1H]-NMR analysis
[14] = Drug homolysis in H2O/MeOH buffered with HEPES/NaCl at pH 7.4 assessed as rate constant by measuring nitroxide level in presence of alkyl radical scavenger TEMPOR by 31P[1H]-NMR analysis
U-251 [15] = test: Cytotoxicity against human U251MG cells assessed as reduction in cell survival at IC50 measured after 72 hrs in presence of alkyl radical scavenger troxerutin by MTT assay; format: functional, cell-based
In short: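 U251-MG cells in EMEM (10% FBS, Pen Strep, […]) were exposed for 72 h to alkoxyamine together with an equal concentration of the alkyl radical scavenger troxerutin. Survival was read by MTT (0.5 mg/mL, 1 h, OD 550 nm) as % of control, and compared with alkoxyamine alone. At least triplicate.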

SMILES	logD [2]	Activity (U-251 [7])	Activity (U-87 MG)	Ea [13] [kcal/mol]	Kdiss [14]	other results
CCOP(=O)(OCC)C(N(OC(C)c1nccn1C)C(C)(C)C)C(C)(C)C (stereo in doubt; form 2) [listing 1 of 2 here]	3.7					t1/2 [1]: 10 h; t1/2 [3]: 39 h; t1/2 [4]: 1.98 h; pKa [5]: 6.5
CCOP(=O)(OCC)C(N(OC(C)c1c[nH]cn1)C(C)(C)C)C(C)(C)C (stereo in doubt; form 2) [listing 1 of 2 here]	4					t1/2 [1]: 312 h; T [6]: 70 °C; t1/2 [3]: 456 h; IC50 (U-251 [7]): 20 µM; t1/2 [4]: 190 h; pKa [5]: 6.13
CCOP(=O)(OCC)C(N(OC(C)n1ccnc1)C(C)(C)C)C(C)(C)C (stereo in doubt; form 2)						pKa [5]: 5.81
CCOP(=O)(OCC)C(N(OC(C)n1cc[n+](C)c1)C(C)(C)C)C(C)(C)C (stereo in doubt; form 2) [listing 1 of 2 here]	0.3					
CCOP(=O)(OCC)C(N(OC(C)c1cn(C)c[n+]1C)C(C)(C)C)C(C)(C)C (stereo in doubt; form 2) [listing 1 of 2 here]	0.4					t1/2 [1]: 29 h; T [8]: 80 °C
CCOP(=O)(OCC)C(N(OC(C)c1n(C)cc[n+]1C)C(C)(C)C)C(C)(C)C (stereo in doubt; form 2) [listing 1 of 2 here]	0.5					t1/2 [1]: 3.4 h; T [8]: 60 °C
CCOP(=O)(OCC)C(N(OC(C)c1c[nH]cn1)C(C)(C)C)C(C)(C)C (stereo in doubt; form 2) [listing 2 of 2 here]		Dose-dependent effect	Dose-dependent effect	29.2	1.95 ×10⁻⁴ /s	Ea [9]: 29 kcal/mol; Kdiss [10]: 4.07 ×10⁻⁵ /s; Ea [11]: 29.5 kcal/mol; Kdiss [12]: 2.8 ×10⁻⁴ /s
CCOP(=O)(OCC)C(N(OC(C)c1cn(C)c[n+]1C)C(C)(C)C)C(C)(C)C (stereo in doubt; form 2) [listing 2 of 2 here]		Dose-dependent effect	Dose-dependent effect	27.7	1.61 ×10⁻³ /s	
CCOP(=O)(OCC)C(N(OC(C)c1cn(C)cn1)C(C)(C)C)C(C)(C)C (stereo in doubt; form 2)		Dose-dependent effect	Dose-dependent effect	29.5	1.24 ×10⁻⁴ /s	Ea [9]: 28.8 kcal/mol; Kdiss [10]: 4.57 ×10⁻⁵ /s; Ea [11]: 30.3 kcal/mol; Kdiss [12]: 3.55 ×10⁻⁴ /s
CCOP(=O)(OCC)C(N(OC(C)c1n(C)cc[n+]1C)C(C)(C)C)C(C)(C)C (stereo in doubt; form 2) [listing 2 of 2 here]		Dose-dependent effect	Dose-dependent effect	26.4	1.1 ×10⁻³ /s	
CCOP(=O)(OCC)C(N(OC(C)c1ncc[nH]1)C(C)(C)C)C(C)(C)C (stereo in doubt; form 2)		Dose-dependent effect	Dose-dependent effect	28.2	2.61 ×10⁻⁴ /s	Ea [9]: 26.6 kcal/mol; Kdiss [10]: 2.47 ×10⁻⁴ /s; Ea [11]: 29.1 kcal/mol; Kdiss [12]: 9.16 ×10⁻⁴ /s
CCOP(=O)(OCC)C(N(OC(C)c1nccn1C)C(C)(C)C)C(C)(C)C (stereo in doubt; form 2) [listing 2 of 2 here]		Dose-dependent effect	Dose-dependent effect	27.1	1.28 ×10⁻³ /s	Ea [9]: 26.1 kcal/mol; Kdiss [10]: 1.23 ×10⁻³ /s; Ea [11]: 27.9 kcal/mol; Kdiss [12]: 1.8 ×10⁻³ /s
CCOP(=O)(OCC)C(N(OC(C)n1cc[n+](C)c1)C(C)(C)C)C(C)(C)C (stereo in doubt; form 2) [listing 2 of 2 here]		Dose-dependent effect	Dose-dependent effect	32.3	2.84 ×10⁻⁵ /s	Activity (U-251 [15]): Active
Cn1nnc2c(C(N)=O)ncn2c1=O [TEMOZOLOMIDE]						IC50 (U-251 [7]): 455 µM
